From PubChem
The list is not random: actives were taken first. Their share in the collection is about 3.2%.
mABHD4 FP: ABHD4 (mouse) inhibition, primary FP screen. inhibition, % at 8.92 µM. 0.54% of 370,000 active. Q8VD66. purified mABHD4, FP-Rh probe fluorescence polarization;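 active = inhibition exceeding the mean over every tested compound plus 3 SD, cut at about 30% in these data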;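 also: 0% = plate median of compound wells and 100% = S159A mutant with DMSO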
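system = mouse ABHD4 enzyme, wild type | medium = HEPES pH 7.0, NaCl, Pluronic buffer | also added = FP-Rh probe | incubation = Enzyme–compound pre-incubation 45 min, then probe 60 min, both 25 °C | technique = fluorescence polarization, excitation 525 nm, emission 598 nm, BODIPY TMR filters | controls = S159A mutant high control, sample median low control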
PRMT1 inh: PRMT1 (human) inhibition, primary screen. recombinant PRMT1, activity-based probe fluorescence polarization. inhibition, % at 2.79 µM. 1.3% of 370,000 active. AID 652257;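 active = inhibition above about 21% made by adding two undisclosed values, limit read from the data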
rCAG binder: r(CAG) repeat RNA binding | 1.3% of 370,000 active | inhibition, % at 3 µM | TO-PRO-1 dye displacement fluorescence | AID 651821;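 active = inhibition above the plate cutoff, the mean of all test compounds on that plate plus 3 SD, cut at about 35% in these data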;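 also: 0% = DMSO alone and 100% = 100 µM mitoxantrone as full dye displacement; higher means more dye released from RNA so lower well fluorescence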
DAGLB inh: blocks human DAGLB lipase activity; 0.059% of 340,000 active; AID 504411; HEK293T DAGLB membrane lysate, EnzChek fluorogenic substrate; Q8NCG7; inhibition, % at 5.17 µM; in the data active = inhibition above about 34%;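 also: 0% = enzyme with vehicle and 100% = wells lacking enzyme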
HTRA1 inh: inhibitors of human serine peptidase HTRA1 | recombinant HTRA1, FP-rhodamine activity-based probe, fluorescence polarization | inhibition, % at 5.96 µM | 0.5% of 340,000 active; in the data active = inhibition above about 36%;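 also: 0% = enzyme with DMSO and 100% = wells lacking enzyme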
Target sequence (Q92743 whole entry, looked up): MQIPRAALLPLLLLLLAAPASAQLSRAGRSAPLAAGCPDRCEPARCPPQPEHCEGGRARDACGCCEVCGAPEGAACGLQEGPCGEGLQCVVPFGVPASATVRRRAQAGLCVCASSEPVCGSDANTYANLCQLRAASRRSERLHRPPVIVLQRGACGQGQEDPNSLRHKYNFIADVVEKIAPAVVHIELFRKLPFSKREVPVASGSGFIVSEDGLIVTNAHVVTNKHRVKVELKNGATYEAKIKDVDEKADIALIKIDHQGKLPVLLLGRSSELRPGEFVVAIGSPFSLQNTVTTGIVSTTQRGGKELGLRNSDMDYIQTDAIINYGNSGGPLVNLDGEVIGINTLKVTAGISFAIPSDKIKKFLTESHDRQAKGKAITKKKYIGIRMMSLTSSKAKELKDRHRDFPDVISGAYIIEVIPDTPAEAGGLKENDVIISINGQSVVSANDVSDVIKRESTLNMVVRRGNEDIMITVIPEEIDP
LEDGF integ inh: blocks HIV-1 LEDGF/p75-dependent DNA integration | TR-FRET IN-LEDGF/p75 DNA integration, Eu/Cy5 | inhibition, % at 3.7 µM | 0.64% of 370,000 active | AID 743269;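 active = inhibition above the screen-wide mean plus 3 SD, cut at about 13% in these data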;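 also: signal is the Cy5 over europium emission ratio at 671 and 618 nm; 0% = plate median of compound wells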
rCAG bind conf: r(CAG) RNA repeat binding, confirmation; shares compounds with rCAG binder; TO-PRO-1 dye displacement fluorescence; inhibition, % at 3 µM; 70% of 4,300 active; AID 652065;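 active = inhibition above a per-plate cutoff, the mean inhibition of sample wells plus 3 SD, cut at about 35% in these data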;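 also: loss of TO-PRO-1 fluorescence as compound displaces dye from 1x1 AA loop RNA; 0% = DMSO only wells and 100% = 100 µM mitoxantrone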
DNA CAG counter: counter-screen for rCAG RNA binders: DNA CAG dye complex inhibitors; shares compounds with rCAG binder; d(CAG) DNA oligo TO-PRO-1 dye displacement, fluorescence; inhibition, % at 3 µM; 94% of 4,300 active; AID 652068;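 active = inhibition above its plate's cutoff, the mean test-well inhibition plus 3 SD, cut at about 4.8% in these data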;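 also: 0% = DNA dye mix with DMSO and 100% = 100 µM mitoxantrone; hits displace the dye from DNA and so lower well fluorescence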
The depositor's hits bear a star; . = not tested or not shown.

SMILES | mABHD4 FP | PRMT1 inh | rCAG binder | DAGLB inh | HTRA1 inh | LEDGF integ inh | rCAG bind conf | DNA CAG counter
COc1cc(OC)cc(C(=O)NC(C(=O)Nc2ccc3c(c2)CCC3)C(C)C)c1 (stereo unspecified) | -0.4 | -3.7 | 2.6 | 4.0 | -3.5 | 4.4 | . | .
CN1C(=O)c2cccc(NCCCN3C(=O)c4ccccc4C3=O)c2C1=O | -2.4 | -3.5 | -6.4 | -2.1 | -5.9 | -1.6 | . | .
CC(C)C[C@H]1CN([C@@H](CC(C)C)CN2CCC[C@H]2CN2C(=O)C(=O)NC[C@@H]2Cc2ccc(O)cc2)C(=O)C(=O)N1CC1CCCCCC1 | 5.8 | -1.9 | 4.0 | . | . | 3.8 | . | .
O=C(/C=C/c1ccccc1)NC(NC(=S)Nc1ccc(C(=O)O)cc1)C(Cl)(Cl)Cl (stereo unspecified) | -35.4 | 1.8 | 65.2* | 6.0 | -17.8 | 1.5 | 56.2* | 13.9*
N#CCc1nc(C(c2ccccc2)c2ccccc2)no1 | -19.2 | 2.9 | 39.6* | -21.2 | -21.3 | -6.2 | 16.7 | 8.0*
CC(C)Cn1cnc2c1c(=O)n(CC(=O)O)c(=O)n2Cc1ccccc1 | 1.6 | 1.3 | 2.6 | -0.6 | 8.1 | 0.4 | . | .
COc1ccc(NC(=O)C(CC(=O)O)Cc2ccc(Br)cc2)cc1 (stereo unspecified) | 0.8 | -4.8 | 2.9 | 0.0 | -0.1 | -0.1 | . | .
COCCCNc1nc2ccccc2nc1NS(=O)(=O)c1cccc(Cl)c1 | 5.5 | 1.8 | 38.4* | 0.1 | 0.8 | -2.6 | 31.6 | 6.7*
CN(CCOc1ccc(Cl)cc1)C(=O)c1ccccc1SCC(=O)N1CCCC1 | 4.3 | -4.0 | -4.1 | 0.1 | -2.0 | 5.2 | . | .
COc1ccccc1OCC(=O)Nc1ccc(C(=O)Nc2ccccc2C(=O)O)cc1 | -20.0 | -0.7 | 58.1* | 4.0 | -19.6 | 4.8 | 64.7* | 22.8*
CC(C)(C)c1ccc(-c2nnc(SCC(=O)Nc3ccc(S(=O)(=O)Nc4nccs4)cc3)n2Cc2ccco2)cc1 | -52.5 | 22.0* | 51.0* | . | . | 1.2 | 46.6* | 19.5*
O=C(Nc1nnc(SCc2cccc3ccccc23)s1)C1COc2ccccc2O1 (stereo unspecified) | -42.8 | 1.4 | 49.8* | 4.1 | -73.7 | 0.3 | 39.5* | 8.2*
O=C(Nc1ccc(S(=O)(=O)Nc2nccs2)cc1)C1=NN(c2ccccc2)C(=O)CC1 | 9.4 | 5.3 | 35.6* | 2.8 | 3.0 | 0.5 | 28.5 | 14.5*
Cc1cc(C)cc(Nc2nc(-c3ccc(S(=O)(=O)N4CCCC4)cc3)cs2)c1 | 2.4 | 2.0 | 6.9 | -3.6 | -11.3 | 0.7 | . | .
CCCc1cc(=O)[nH]c(SCC(=O)N2CCN(c3ccc(F)cc3)CC2)n1 | -6.6 | -1.5 | 1.9 | -1.3 | -0.6 | -1.5 | . | .
COc1cc2cnc(-c3ccsc3)c(-c3ccc(F)cc3)c2cc1OC | -13.8 | -1.3 | 0.3 | 0.0 | -10.1 | -1.7 | . | .
C/C(=N\NC(=O)c1ccc(Cl)c(S(=O)(=O)Nc2ccccc2Cl)c1)c1ccncc1 | -15.7 | 0.0 | 50.9* | 1.9 | -27.2 | -3.8 | 40.5* | 10.8*
CCn1c(O)c(N=Nc2ccc(Cl)c(C(=O)O)c2)c2ccccc21 | 2.8 | -5.3 | 32.3 | 8.7 | -4.3 | 3.9 | . | .
COc1ccc(-c2nnc(SCC(=O)Nc3ccc(S(=O)(=O)Nc4nccs4)cc3)n2-c2ccc(OC)cc2)cc1 | -28.4 | 1.6 | 64.2* | . | . | 4.2 | 57.9* | 27.8*
O=C(O)[C@H](Cc1ccccc1)NC(=O)C(c1ccccc1)(c1ccccc1)c1ccccc1 | 1.8 | -0.9 | 37.9* | 10.5 | -15.8 | -0.7 | 53.1* | 12.9*
S=c1[nH]nc(-c2ccccc2)n1/N=C/c1cccs1 | . | . | . | 0.2 | 5.5 | . | . | .
CNc1nc(N)c([N+](=O)[O-])c(NCCO)n1 | 3.9 | 0.5 | 0.7 | -0.7 | -1.4 | 0.5 | . | .
O=C(Nc1ccccc1C(=O)O)c1cc(S(=O)(=O)N2CCOCC2)c(Br)s1 | -3.2 | 1.2 | 46.5* | 2.7 | -1.1 | 1.4 | 66.5* | 36.1*
Cc1cccc(C)c1OCC(=O)N/N=C/c1cc2c(cc1[N+](=O)[O-])OCO2 | 1.1 | 2.4 | 1.9 | -3.1 | 2.0 | -1.1 | . | .
CC(C)(C)NC(=O)C(c1ccccc1F)n1c(=O)c(-c2ccco2)nc2ccccc21 (stereo unspecified) | -20.1 | 15.4 | 40.9* | . | . | 6.3 | 10.7 | 7.8*
SMILES | mABHD4 FP | PRMT1 inh | rCAG binder | DAGLB inh | HTRA1 inh | LEDGF integ inh | rCAG bind conf | DNA CAG counter
CC(C)(C)n1nnnc1C(c1cccnc1)N1CCN(c2cccc(C(F)(F)F)c2)CC1 (stereo unspecified) | -2.2 | 0.5 | 1.6 | 3.2 | -2.6 | 4.6 | . | .
O=[N+]([O-])c1cc(-c2nnc(N3CCOCC3)c3ccccc23)ccc1N1CCOCC1 | -1.0 | -3.1 | 89.8* | 4.8 | 2.1 | 4.1 | 1.1 | 2.0
CC1=C/C(=C(\c2cc(C)c(O)c(Br)c2)c2ccccc2S(=O)(=O)O)C=C(Br)C1=O | -73.2 | -1.6 | 49.3* | 19.5 | -27.7 | -10.7 | 33.2 | 9.3*
O=C(Nc1cccc(C(F)(F)F)c1)Nc1ccc(N2CCCC2)c(S(=O)(=O)Nc2ccccc2Cl)c1 | -15.1 | -1.5 | 46.5* | -6.1 | -3.0 | -2.3 | 34.4 | 17.6*
Oc1cc(Nc2cccnc2)cc2cccnc12 | 2.5 | 3.4 | 6.1 | 8.7 | 5.7 | 0.3 | . | .
O=C(O)c1cc(N=Cc2c(O)c3ccccc3oc2=O)ccc1O | 18.3 | 5.1 | 37.8* | -0.1 | 4.2 | -1.6 | 19.3 | 2.7
Cc1ccc(C)c(NC(=O)NNC(=O)c2cc3ccccc3cc2O)c1 | -6.0 | -0.5 | 34.8* | 5.7 | 31.5 | 6.5 | 27.7 | 9.0*
CCc1nnc(NS(=O)(=O)c2ccc(N/C=C\C(=O)c3ccc(F)cc3)cc2)s1 | 4.5 | 2.7 | 48.5* | 7.8 | -12.2 | -3.6 | 61.2* | 23.0*
CCOC(=O)Cn1c(C)c(C#N)c2ccccc21 | -9.9 | -0.9 | 2.4 | 2.5 | -1.0 | 0.9 | . | .
CCOc1ccc2nc(SCc3ccc(CC(=O)O)cc3)c(C#N)cc2c1 | 13.4 | -1.6 | 60.2* | 3.6 | -10.0 | 3.1 | 55.2* | 20.2*
Cc1ccc2c(c1)N(CC(=O)NC1CCCc3ccccc31)C(=O)CO2 (stereo unspecified) | 7.0 | 0.9 | -3.1 | 1.3 | 4.5 | -1.7 | . | .
Cc1cc(C)cc(NC(=O)C(Sc2nnc(C)c(=O)[nH]2)c2ccccc2)c1 (stereo unspecified) | -6.0 | -6.0 | 26.6 | 4.7 | -16.1 | 0.9 | . | .
CCN(CC)S(=O)(=O)c1ccc(N2CC(C(=O)N3CCOCC3)CC2=O)cc1 (stereo unspecified) | 3.8 | 1.2 | 4.8 | -0.5 | -3.7 | -3.0 | . | .
CC1(C(=O)NS(=O)(=O)c2ccc(Cl)cc2)CCN1C(=O)Cc1ccc(-c2ccccc2)cc1 (stereo unspecified) | 1.7 | -2.7 | 66.1* | . | . | 5.8 | 63.6* | 23.2*
CC1CN(C(=O)CN2C(=O)c3ccccc3C2=O)CC(C)O1 (stereo unspecified) | 0.2 | 0.6 | -0.3 | -1.6 | 12.5 | 0.4 | . | .
